# TAAR1 agonist: agonists of human TAAR1; Q96RJ0; CHO RD-HGA16 TAAR1, Fluo-8 calcium fluorescence; vehicle wells 0%, saturating PEA agonist 100%; activation, % at 3 µM; 0.99% of 360,000 active;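 active = activation above the mean activation of all test compounds in the run plus 3 SD, cut at about 38% in these data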
# Target sequence (Q96RJ0 whole entry, looked up): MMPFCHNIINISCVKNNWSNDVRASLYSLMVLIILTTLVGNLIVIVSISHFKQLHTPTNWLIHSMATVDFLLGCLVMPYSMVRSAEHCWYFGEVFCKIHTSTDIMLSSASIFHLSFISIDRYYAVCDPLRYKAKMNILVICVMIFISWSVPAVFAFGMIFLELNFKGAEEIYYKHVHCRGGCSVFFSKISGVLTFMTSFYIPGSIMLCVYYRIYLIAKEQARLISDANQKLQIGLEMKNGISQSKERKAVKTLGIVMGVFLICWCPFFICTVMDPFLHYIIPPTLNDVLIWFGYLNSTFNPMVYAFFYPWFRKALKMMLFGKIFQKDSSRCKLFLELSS
#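 test system = CHO RD-HGA16 cells carrying human TAAR1 plus Gα16 | schedule = 17-24 h seeding, 75 min 37 °C dye, 30 min RT | compound dosing = 3 µM single concentration | control set = DMSO and PEA EC100 | replicates = n 1 | signal = Fluo-8 fluorescence, 5 s baseline then 140 s kinetic read | measure = percent activation vs PEA EC100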
# OX1R antag-1: blocks the human orexin 1 receptor | O43613 | OX1R-expressing cells, FRET antagonist read-out | inhibition, % at 6.6 µM | 1.8% of 330,000 active; in the data active = inhibition mostly above about 38%, no sharp cut-off; inactive = mostly below about 40%;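 also: 0% = agonist challenge alone and 100% = reference antagonist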
# OX1R antag-2: human HCRTR1 antagonism; O43613; AID 434989; inhibition, % at 5 µM; 0.43% of 330,000 active; CHO/OX1R cells, Fluo-8 calcium fluorescence, orexin A;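 active = inhibition above its plate's threshold, mean inhibition of all tested compounds on the plate plus 3 SD, cut at about 37% in these data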;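 also: 0% = orexin A challenge wells and 100% = SB-334867-A antagonist wells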
# TAAR1 antag: antagonists of human TAAR1; CHO RD-HGA16 TAAR1, Fluo-8 calcium fluorescence, antagonist; inhibition, % at 3 µM; 1.5% of 360,000 active;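 active = inhibition above a per-plate cutoff, the mean inhibition of test compounds on that plate plus 3 SD, cut at about 49% in these data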;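 also: 0% = DMSO plus EC80 beta-PEA response and 100% = DMSO alone without agonist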
#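 System: RD-HGA16 CHO cells with stable hTAAR1 and Gα16 | Probe or stimulus: EC80 β-phenethylamine stimulus | Dosing: 3 µM, single point | Times: Dye loading 75 min at 37 °C, then 30 min room temperature | Measured by: Fluo-8 calcium-sensitive fluorescence | Read-out basis: % inhibition of agonist calcium response | Replicates: n of 1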
# GPR7 antagonist: human neuropeptides B/W receptor 1 antagonism; GPR7-expressing cells, fluorescence antagonist assay; 1.1% of 290,000 active; P48145; inhibition, % at 4.4 µM; in the data active = inhibition above about 16%, passing the limit was not always enough;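 also: cells stimulated with the agonist NPW; 0% = agonist with vehicle and 100% = vehicle without agonist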
# Target sequence (P48145 whole entry, looked up): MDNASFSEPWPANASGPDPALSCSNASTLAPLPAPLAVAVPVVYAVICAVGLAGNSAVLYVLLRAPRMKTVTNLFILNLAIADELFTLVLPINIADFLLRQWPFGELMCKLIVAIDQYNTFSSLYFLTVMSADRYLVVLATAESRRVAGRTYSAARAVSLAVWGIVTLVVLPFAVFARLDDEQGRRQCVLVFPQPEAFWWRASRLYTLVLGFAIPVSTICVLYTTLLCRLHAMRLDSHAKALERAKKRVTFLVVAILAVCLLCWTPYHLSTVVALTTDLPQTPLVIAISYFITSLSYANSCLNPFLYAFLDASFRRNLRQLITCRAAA
# CHO parental Ca: counter-screen: ATP calcium response change in parental CHO cells. parental CHO-K1, ATP-induced calcium, Fluo-8 fluorescence. inhibition, % at 5.6 µM. 0.63% of 330,000 active;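 active = inhibition above that plate's mean sample inhibition plus 3 SD, cut at about 26% in these data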;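 also: 0% = ATP-challenged DMSO wells and 100% = DMSO wells without ATP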
#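 Measured by: calcium-sensitive Fluo-8 fluorescence / Test system: CHO parental line / Controls: ATP-challenged DMSO wells low, unchallenged DMSO wells high / Measure: % inhibition / Compound: single nominal dose of 5.6 µM per compound / Replicates: single well per compound, no replicates / Reagent: ATP as calcium-mobilizing challenge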
# TAAR1 nonsel count: nonselective antagonism, TAAR1 counter-screen; inhibition, % at 3 µM; counterscreen cell line, calcium fluorescence, antagonist mode; AID 651780; shares compounds with TAAR1 antag; 77% of 2,400 active; in the data active = inhibition above about 22%;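 also: CHO-Ga16 host cells stimulated with ATP at an EC80 level; 0% = agonist EC80 plus vehicle and 100% = vehicle without agonist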
# TAAR1 ant conf: confirmation of human TAAR1 antagonists; shares compounds with TAAR1 antag; TAAR1-expressing cells, fluorescence antagonist read-out; inhibition, % at 3 µM; 40% of 2,400 active; in the data active = inhibition above about 49%;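 also: CHO-Ga16 host cells challenged with agonist PEA near its EC80; 0% = agonist at EC80 plus vehicle and 100% = vehicle with no agonist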
# Ga16 nonsel ag: counter-screen for TAAR1 antagonists: nonselective Ga16 agonists | shares compounds with TAAR1 antag | Ga16-expressing cells, calcium fluorescence, agonist counterscreen | activation, % at 3 µM | 18% of 2,400 active | AID 651953; in the data active = activation above about 12%;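 also: 0% = vehicle wells and 100% = saturating stimulus response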
# TAAR1 ag counter: TAAR1 agonism, antagonist counter-screen; hTAAR1 cell line, fluorescence activation, agonist mode; activation, % at 3 µM; shares compounds with TAAR1 antag; 2% of 2,400 active; in the data active = activation above about 37%;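 also: CHO cells stably expressing TAAR1 with calcium dye readout; 0% = DMSO vehicle and 100% = full agonist response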
# * hit, by the source's call; · = not tested or not shown. Compounds with a hit are over-represented: about 4.6% of the library has one in this group of screens.
SMILES,TAAR1 agonist,OX1R antag-1,OX1R antag-2,TAAR1 antag,GPR7 antagonist,CHO parental Ca,TAAR1 nonsel count,TAAR1 ant conf,Ga16 nonsel ag,TAAR1 ag counter
COC(=O)c1cc2c(c3c4ccccc4n(S(=O)(=O)c4ccccc4)c13)C(=O)N(C)C2,0,·,·,-28,·,·,·,·,·,·
COc1cc(C(=O)N/N=C/c2ccc(OC(=O)c3cccc(C)c3)cc2)ccc1O,15,·,·,80*,-17,·,39*,62*,13*,30
Cc1cc2c(c(=O)o1)[C@@]1(C(=O)Nc3ccccc31)C1=C(CCCC1=O)O2,1,·,·,-8,·,·,·,·,·,·
CC(=O)O[C@@H]1C=C[C@@H](C#Cc2ccc(C(C)(C)C)cc2)O[C@@H]1COC(=O)NCc1ccccc1,3,·,·,-20,·,·,·,·,·,·
Cc1cccc2cc(C3CC(c4cccs4)=NN3S(C)(=O)=O)c(Cl)nc12 (centres undefined),3,24,-17,83*,2,0,5,35,1,10
COc1cc(C(=O)NCCc2c[nH]c3ccccc23)ccc1OCc1c(C)noc1C,16,13,-4,63*,3,5,31*,48,10,8
CC1(C)OC(=O)C2=C(CC(CCc3ccccc3)OC2c2ccc(Cl)c(Cl)c2)O1 (centres undefined),-1,·,·,-6,·,·,·,·,·,·
COc1cc2c(cc1NC(=O)CCCN1C(=O)CCC1=O)oc1ccccc12,0,37,-11,-6,-4,-13,·,·,·,·
Cc1cc(OCC(=O)N(C)C2CCCCC2)ccc1Cl,1,27,-23,-1,-5,-19,·,·,·,·
O=[N+]([O-])c1ccccc1N(S(=O)(=O)c1ccccc1)S(=O)(=O)c1ccccc1,3,·,·,72*,·,·,24*,50*,3,3
Cc1sc2ncnc(N3CCC(C(=O)N(C)CC(=O)Nc4ccccc4Br)CC3)c2c1C,10,24,-25,63*,-11,-31,27*,44,9,8
COc1cccc(OC)c1C(=O)NC(=S)N1CCN(c2ccc(C(F)(F)F)cc2[N+](=O)[O-])CC1,15,-5,-15,81*,-12,-21,31*,51*,7,5
CCOC(=O)CC1(O)CSc2nc(N)cc(=O)n21 (centres undefined),3,·,·,-22,·,·,·,·,·,·
CCOC(=O)C1=C(C)NC(C)=C(C(=O)OCC)C1C(=O)OCC(=O)NC1CCCCC1,18,15,-14,61*,·,-4,27*,52*,10,16
O=C(Nc1ccc(N2CCOCC2)c(S(=O)(=O)Nc2ccccc2Cl)c1)c1ccc(F)cc1,9,13,23,70*,·,4,36*,53*,13*,14
O=C(Nc1cccc(-c2cnc3ccccc3n2)c1)c1cccc(NC(=O)c2ccco2)c1,19,49*,6,74*,-6,-5,39*,63*,12*,10
COc1ccc(-c2cc3c(=O)n(CC(=O)Nc4cccc(Cl)c4)nc(C)n3n2)cc1,2,3,-10,-24,-7,-6,·,·,·,·
Cc1cccc(NC(=O)C2CCN(S(=O)(=O)c3c(C)c(C)cc(C)c3C)CC2)n1,0,10,-19,78*,·,-37,24*,50*,5,7
CC(C)CCSc1cc(NCCO)c([N+](=O)[O-])c2nonc12,5,54,-21,-16,2,-8,·,·,·,·
Cc1cc(C)c2c(N)c(C(=O)c3ccc(Cl)cc3Cl)sc2n1,2,16,-13,76*,-5,-22,37*,55*,7,3
NS(=O)(=O)c1ccc(CCNC(=O)c2cccc(S(=O)(=O)N3CCc4ccccc43)c2)cc1,4,·,·,16,·,·,·,·,·,·
COC(=O)c1ccc(NC(=O)c2cccc(N3C(=O)C4C5C=CC(C6CC56)C4C3=O)c2)cc1 (centres undefined),13,18,-23,65*,4,-6,58*,75*,15*,12
CC(=O)Nc1ccc(S(=O)(=O)N(Cc2ccco2)Cc2cc3ccccc3[nH]c2=O)cc1,19,39*,-13,73*,-8,-27,27*,57*,9,11
CCOc1cccc(C=NNc2nc(=O)cc(C(=O)OC)s2)c1O,2,·,·,10,·,·,·,·,·,·
CCOc1ccc2nc(S(=O)(=O)NC(=O)C3(C)CCN3C(=O)CCc3cccs3)sc2c1 (centres undefined),0,·,·,-15,·,·,·,·,·,·
SMILES,TAAR1 agonist,OX1R antag-1,OX1R antag-2,TAAR1 antag,GPR7 antagonist,CHO parental Ca,TAAR1 nonsel count,TAAR1 ant conf,Ga16 nonsel ag,TAAR1 ag counter
O=C(Cc1ccccc1)Nc1cccc(-c2nnc(-c3ccco3)o2)c1,22,15,-20,35,7,-24,·,·,·,·
O=C(COc1ncnc2ccccc12)NC1CCCC1,-3,-1,-8,-9,·,-9,·,·,·,·
CC(=O)c1ccc(OCC(=O)Nc2ccccc2N2CCCC2)cc1,-2,18,-23,-30,-2,-13,·,·,·,·
CCOc1ccc(CCn2c(-c3ccco3)nc3ccccc3c2=O)cc1OCC,13,17,-22,58*,-11,-17,31*,45,7,6
CCN(c1ccccc1)S(=O)(=O)c1ccc(OC)c(NC(=O)Cc2ccc(F)cc2)c1,-1,-3,26,104*,·,14,8,3,2,0
O=C1CC(c2ccco2)CC2=C1C1c3ccccc3C(=O)N1c1ccccc1N2 (centres undefined),16,15,-28,64*,11,-2,24*,45,5,8
Cc1ccc(OCC(=O)Nc2cccc(-c3nnc(-c4ccccc4)o3)c2)c(C)c1,15,14,-23,66*,-13,-16,41*,64*,7,5
Cc1ccc(S(=O)(=O)C[C@@H]2OC3CCCCC3N2S(=O)(=O)c2ccc(C)cc2)cc1 (some centres undefined),1,·,·,-40,·,·,·,·,·,·
Cc1cc(C(=O)NCCN2C(=O)S/C(=C\c3cccs3)C2=O)ccc1[N+](=O)[O-],12,53,-6,57*,-2,2,38*,47,10,7
Cc1ccc2c(c1)n([O-])c1c([n+]2=O)CCCC1,1,29,-9,-3,-14,-1,·,·,·,·
